Experimental data published in ChEMBL document CHEMBL6109036, “Azo derivatives of monoterpenes as anti-Helicobacter pylori agents: from synthesis to structure-based target investigation” (RSC Med Chem, 2025).
≈ marks a conversion by molar mass, not a printed value.

Tests used:
Assay type in all cases: functional
Helicobacter pylori [1] = assay: Anti-bacterial activity against Helicobacter pylori NCTC 11637 measured after 72 hrs incubation by modified broth dilution method
Helicobacter pylori [2] = assay: Bactericidal activity against Helicobacter pylori NCTC 11637 measured after 72 hrs of incubation under microaerophilic conditions by modified broth dilution method; settings: read-out: MBC99.9
Method in brief: (§1)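 H. pylori (NCTC 11637, F1, 23, F4). Wells with no visible growth in the MIC assay spotted (10 μL) onto Skirrow agar. Plates incubated 72 h at 37 °C, microaerophilic, 100% humidity. MBC = concentration killing 99.9% of the initial inoculum. Triplicate, on at least three different days.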

Helicobacter pylori [3] = assay: Bactericidal against Helicobacter pylori measured after 72 hrs of incubation under microaerophilic conditions by modified broth dilution method
Method in brief: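 Wells with no visible growth in the MIC assay spotted (10 μL) onto Skirrow agar. Plates incubated 72 h at 37 °C, microaerophilic, 100% humidity. Triplicate, on at least three different days.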

Helicobacter pylori [4] = assay: Anti-bacterial activity against Helicobacter pylori measured after 72 hrs incubation by modified broth dilution method
Helicobacter pylori [5] = assay: Anti-bacterial activity against Helicobacter pylori Clinical isolate F1 measured after 72 hrs incubation by modified broth dilution method
Helicobacter pylori [6] = assay: Anti-bacterial activity against Helicobacter pylori Clinical isolate F4 measured after 72 hrs incubation by modified broth dilution method
Helicobacter pylori [7] = assay: Anti-bacterial activity against Helicobacter pylori Clinical isolate 23 measured after 72 hrs incubation by modified broth dilution method
Helicobacter pylori [8] = assay: Bactericidal activity against Helicobacter pylori Clinical isolate 23 measured after 72 hrs of incubation under microaerophilic conditions by modified broth dilution method; settings: read-out: MBC99.9; method in brief: as §1
Helicobacter pylori [9] = assay: Bactericidal activity against Helicobacter pylori Clinical isolate F1 measured after 72 hrs of incubation under microaerophilic conditions by modified broth dilution method; settings: read-out: MBC99.9; method in brief: as §1
Helicobacter pylori [10] = assay: Bactericidal against Helicobacter pylori Clinical isolate F4 measured after 72 hrs of incubation under microaerophilic conditions by modified broth dilution method; settings: read-out: MBC99.9; method in brief: as §1

Compound	MIC (Helicobacter pylori [1]) [µg/mL]	MIC50 (Helicobacter pylori [4]) [µg/mL]	MIC90 (Helicobacter pylori [4]) [µg/mL]	MIC (Helicobacter pylori [5]) [µg/mL]	MIC (Helicobacter pylori [6]) [µg/mL]	MIC (Helicobacter pylori [7]) [µg/mL]	MBC (Helicobacter pylori [2]) [µg/mL]	MBC90 (Helicobacter pylori [3]) [µg/mL]	MBC (Helicobacter pylori [8]) [µg/mL]	MBC (Helicobacter pylori [9]) [µg/mL]	MBC (Helicobacter pylori [10]) [µg/mL]	MBC (Helicobacter pylori [3]; Helicobacter pylori, read-out: MBC99.9) [µg/mL]
COc1ccc(/N=N/c2cc(C(C)C)c(OC(=S)N(C)C)cc2C)cc1	> 128	128 (≈ 345 µM)	> 128	128 (≈ 345 µM)	128 (≈ 345 µM)	128 (≈ 345 µM)	> 128	>128	128 (≈ 345 µM)	> 128	128 (≈ 345 µM)	–
Cc1cc(OC(=O)N(C)C)c(C(C)C)cc1/N=N/c1ccc([N+](=O)[O-])cc1	> 128	> 128	> 128	128 (≈ 346 µM)	128 (≈ 346 µM)	> 128	128 (≈ 346 µM)	128 (≈ 346 µM)	128 (≈ 346 µM)	128 (≈ 346 µM)	128 (≈ 346 µM)	–
COc1ccc(/N=N/c2cc(C=O)cc(OC)c2O)cc1	> 128	> 128	> 128	64 (≈ 224 µM)	> 128	> 128	> 128	>128	> 128	128 (≈ 447 µM)	> 128	–
Cc1ccccc1/N=N/c1cc(C(C)C)c(O)c(/N=N/c2ccccc2C)c1C	> 128	128 (≈ 331 µM)	> 128	128 (≈ 331 µM)	128 (≈ 331 µM)	128 (≈ 331 µM)	> 128	>128	> 128	> 128	> 128	–
COc1ccc(/N=N/c2cc(C(C)C)c(OC(C)=O)cc2C)cc1	128 (≈ 392 µM)	64 (≈ 196 µM)	128 (≈ 392 µM)	128 (≈ 392 µM)	64 (≈ 196 µM)	64 (≈ 196 µM)	128 (≈ 392 µM)	128 (≈ 392 µM)	64 (≈ 196 µM)	128 (≈ 392 µM)	128 (≈ 392 µM)	–
Cc1ncc([N+](=O)[O-])n1CCO [METRONIDAZOLE]	256 (≈ 1500 µM)	2 (≈ 11.7 µM)	256 (≈ 1500 µM)	2 (≈ 11.7 µM)	32 (≈ 187 µM)	1 (≈ 5.84 µM)	256 (≈ 1500 µM)	256 (≈ 1500 µM)	1 (≈ 5.84 µM)	2 (≈ 11.7 µM)	32 (≈ 187 µM)	–

The next lines start with results.

MIC (Helicobacter pylori [1]) [µg/mL]	MIC50 (Helicobacter pylori [4]) [µg/mL]	MIC90 (Helicobacter pylori [4]) [µg/mL]	MIC (Helicobacter pylori [5]) [µg/mL]	MIC (Helicobacter pylori [6]) [µg/mL]	MIC (Helicobacter pylori [7]) [µg/mL]	Compound	MBC (Helicobacter pylori [2]) [µg/mL]	MBC90 (Helicobacter pylori [3]) [µg/mL]	MBC (Helicobacter pylori [8]) [µg/mL]	MBC (Helicobacter pylori [9]) [µg/mL]	MBC (Helicobacter pylori [10]) [µg/mL]	MBC (Helicobacter pylori [3]; Helicobacter pylori, read-out: MBC99.9) [µg/mL]
128 (≈ 410 µM)	> 128	> 128	> 128	> 128	> 128	C=CCc1cc(/N=N/c2ccc3c(c2)OCO3)c(O)c(OC)c1	128 (≈ 410 µM)	>128	> 128	> 128	> 128	–
32 (≈ 195 µM)	32 (≈ 195 µM)	32 (≈ 195 µM)	32 (≈ 195 µM)	32 (≈ 195 µM)	32 (≈ 195 µM)	C/C=C/c1ccc(O)c(OC)c1	32 (≈ 195 µM)	–	32 (≈ 195 µM)	32 (≈ 195 µM)	32 (≈ 195 µM)	32 (≈ 195 µM)
0.016 (≈ 0.0438 µM)	0.016 (≈ 0.0438 µM)	0.064 (≈ 0.175 µM)	0.064 (≈ 0.175 µM)	0.064 (≈ 0.175 µM)	0.016 (≈ 0.0438 µM)	CC1(C)S[C@@H]2[C@H](NC(=O)[C@H](N)c3ccc(O)cc3)C(=O)N2[C@H]1C(=O)O [AMOXICILLIN]	0.016 (≈ 0.0438 µM)	0.064 (≈ 0.175 µM)	0.016 (≈ 0.0438 µM)	0.064 (≈ 0.175 µM)	0.064 (≈ 0.175 µM)	–
4 (≈ 13.9 µM)	4 (≈ 13.9 µM)	4 (≈ 13.9 µM)	4 (≈ 13.9 µM)	4 (≈ 13.9 µM)	4 (≈ 13.9 µM)	Cc1cc(O)c(C(C)C)cc1/N=N/c1ccccc1Cl	4 (≈ 13.9 µM)	8 (≈ 27.7 µM)	8 (≈ 27.7 µM)	4 (≈ 13.9 µM)	4 (≈ 13.9 µM)	–
4 (≈ 14.9 µM)	4 (≈ 14.9 µM)	8 (≈ 29.8 µM)	4 (≈ 14.9 µM)	4 (≈ 14.9 µM)	8 (≈ 29.8 µM)	Cc1ccccc1/N=N/c1cc(C(C)C)c(O)cc1C	4 (≈ 14.9 µM)	8 (≈ 29.8 µM)	8 (≈ 29.8 µM)	4 (≈ 14.9 µM)	4 (≈ 14.9 µM)	–
